Legend:
[1] = Inhibition of melanogenesis in mouse B16-4A5 cells after 72 hrs by spectrophotometry; type: functional, cell-based
[2] = Inhibition of melanogenesis in mouse B16-4A5 cells at 100 uM after 72 hrs by spectrophotometry; type: functional; conditions: B16-4A5, 72 h
[3] = Inhibition of melanogenesis in mouse B16-4A5 cells at 30 uM after 72 hrs by spectrophotometry; type: functional; conditions: B16-4A5, 72 h
[4] = Inhibition of melanogenesis in mouse B16-4A5 cells at 10 uM after 72 hrs by spectrophotometry; type: functional; conditions: B16-4A5, 72 h
[5] = Inhibition of melanogenesis in mouse B16-4A5 cells at 3 uM after 72 hrs by spectrophotometry; type: functional; conditions: B16-4A5, 72 h
[6] = Inhibition of melanogenesis in mouse B16-4A5 cells at 1 uM after 72 hrs by spectrophotometry; type: functional; conditions: B16-4A5, 72 h
[7] = Cytotoxicity against mouse B16-4A5 cells assessed as cell viability at 100 uM after 70 hrs by WST-8 assay
[8] = molecular target: T1, Tyrosinase (Agaricus bisporus) (UniProt O42713); test: Inhibition of mushroom tyrosinase at 100 uM
T1 sequence (whole entry): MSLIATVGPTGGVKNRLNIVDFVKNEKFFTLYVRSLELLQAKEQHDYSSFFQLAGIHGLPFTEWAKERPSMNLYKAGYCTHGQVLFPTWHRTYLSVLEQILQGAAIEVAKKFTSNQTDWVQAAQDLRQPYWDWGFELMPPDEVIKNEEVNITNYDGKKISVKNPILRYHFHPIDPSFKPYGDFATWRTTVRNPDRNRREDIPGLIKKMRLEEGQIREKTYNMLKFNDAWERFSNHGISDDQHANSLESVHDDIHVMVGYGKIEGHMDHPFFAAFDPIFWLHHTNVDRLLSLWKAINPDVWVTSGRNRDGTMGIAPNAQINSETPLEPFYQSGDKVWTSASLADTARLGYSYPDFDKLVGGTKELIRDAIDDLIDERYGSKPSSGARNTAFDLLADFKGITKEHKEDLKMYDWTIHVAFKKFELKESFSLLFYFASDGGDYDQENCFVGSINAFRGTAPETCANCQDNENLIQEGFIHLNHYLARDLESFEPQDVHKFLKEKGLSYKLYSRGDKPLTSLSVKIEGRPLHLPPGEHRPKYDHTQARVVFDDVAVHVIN
How it was run: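 Enzyme mix: 70 µL L-DOPA (2.5 mM in phosphate buffer) as substrate plus 20 µL test solution (DMSO, final 0.1%). Reaction started with 120 µL mushroom tyrosinase (80.5 units/mL), run 5 min at 25 °C. Dopaquinone measured by absorbance at 405 nm (reference 655 nm). Inhibition % = (A−B)/A × 100 versus vehicle.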

[9] = Antimelanogenic activity in mouse B16-4A5 cells assessed as inhibition of TRP2 mRNA expression at 30 uM after 72 hrs by RT-PCR analysis relative to beta-actin mRNA; type: functional
How it was run: (§1)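 B16 melanoma 4A5 cells seeded at 1.0 × 10^5 cells/well in 6-well plates, cultured 24 h, then exposed to test compound plus theophylline 1 mM for 72 h. Total RNA extracted; cDNA from 1 µg RNA; SYBR Green real-time PCR (95 °C 2 min; 40 cycles 95/58/72 °C, 30 s each) with gene-specific primers; relative quantification normalized to β-actin mRNA.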

[10] = Antimelanogenic activity in mouse B16-4A5 cells assessed as inhibition of TRP2 mRNA expression at 10 uM after 72 hrs by RT-PCR analysis relative to beta-actin mRNA; type: functional; how it was run: as §1
[11] = Antimelanogenic activity in mouse B16-4A5 cells assessed as inhibition of TRP2 mRNA expression at 3 uM after 72 hrs by RT-PCR analysis relative to beta-actin mRNA; type: functional; how it was run: as §1
[12] = Antimelanogenic activity in mouse B16-4A5 cells assessed as inhibition of TRP1 mRNA expression at 30 uM after 72 hrs by RT-PCR analysis relative to beta-actin mRNA; type: functional; how it was run: as §1
[13] = Antimelanogenic activity in mouse B16-4A5 cells assessed as inhibition of TRP1 mRNA expression at 10 uM after 72 hrs by RT-PCR analysis relative to beta-actin mRNA; type: functional; how it was run: as §1
[14] = Antimelanogenic activity in mouse B16-4A5 cells assessed as inhibition of TRP1 mRNA expression at 3 uM after 72 hrs by RT-PCR analysis relative to beta-actin mRNA; type: functional; how it was run: as §1
[15] = Antimelanogenic activity in mouse B16-4A5 cells assessed as inhibition of tyrosinase mRNA expression at 30 uM after 72 hrs by RT-PCR analysis relative to beta-actin mRNA; type: functional; how it was run: as §1
[16] = Antimelanogenic activity in mouse B16-4A5 cells assessed as inhibition of tyrosinase mRNA expression at 10 uM after 72 hrs by RT-PCR analysis relative to beta-actin mRNA; type: functional; how it was run: as §1
[17] = Antimelanogenic activity in mouse B16-4A5 cells assessed as inhibition of tyrosinase mRNA expression at 3 uM after 72 hrs by RT-PCR analysis relative to beta-actin mRNA; type: functional; how it was run: as §1

| Compound | IC50 [1] | inhibition at 100 µM [2] | inhibition at 30 µM [3] | inhibition at 10 µM [4] | inhibition at 3 µM [5] | inhibition at 1 µM [6] | viability at 70 h, 100 µM [7] | inhibition [8] | fold change (FC) [9] | fold change (FC) [10] | fold change (FC) [11] | fold change (FC) [12] | fold change (FC) [13] | fold change (FC) [14] | fold change (FC) [15] | fold change (FC) [16] | fold change (FC) [17] |
| --- | --- | --- | --- | --- | --- | --- | --- | --- | --- | --- | --- | --- | --- | --- | --- | --- | --- |
| COc1c(O)cc2c3c1-c1ccccc1C[C@@H]3NCC2 [ASIMILOBINE] | > 100 µM | 36.2% | 39.7% | 12.1% | -7.4% | 7.4% |  |  |  |  |  |  |  |  |  |  |  |
| COc1cc2ccnc3c2c(c1OC)-c1ccccc1C3=O [LYSICAMINE] |  |  | 65.3% | -1.5% | 8.7% | 4.8% | 22.5% |  |  |  |  |  |  |  |  |  |  |
| COc1c(O)cc2c3c1-c1ccccc1C[C@H]3N(C)CC2 | 14.5 µM | 90.5% | 70.6% | 37.9% | 19.7% | 15.4% | 82% | < 3% | 0.88 | 0.96 | 1.1 | 0.49 | 0.72 | 0.79 | 0.53 | 0.76 | 0.65 |
| COc1c(O)cc2c3c(cc4ccccc4c13)N(C)CC2 | 13.3 µM | 78.7% | 87.4% | 37.6% | 13.2% | 10.9% | 46% |  |  |  |  |  |  |  |  |  |  |
| COc1cc2c3c(c1OC)C1(C=CC(=O)C=C1)C[C@H]3N(C)CC2 [PRONUCIFERINE] | 47.9 µM | 66.4% | 40.3% | 18.3% | 16.8% | 4% | 82% |  |  |  |  |  |  |  |  |  |  |
| OC[C@H]1O[C@@H](Oc2ccc(O)cc2)[C@H](O)[C@@H](O)[C@@H]1O [ARBUTIN] | 174 µM | 38.1% | 20.4% | 10.6% |  |  |  |  |  |  |  |  |  |  |  |  |  |
| COc1c(O)cc2c3c1-c1ccccc1C[C@H]3NCC2 [ASIMILOBINE] |  |  |  |  |  |  | 46% |  |  |  |  |  |  |  |  |  |  |
| c1ccc2c(c1)CCNC2 [1,2,3,4-TETRAHYDROISOQUINOLINE] |  | 26.1% | 2.8% | -54.2% | -41.5% | -12.6% | 46% |  |  |  |  |  |  |  |  |  |  |
| COc1cc2c3c(c1OC)-c1ccccc1C[C@H]3NCC2 | 62.9 µM | 91.9% | 17.6% | 12.1% | 16.2% | 5.8% | 82% |  |  |  |  |  |  |  |  |  |  |
| COc1cc2c3c(c1O)-c1ccccc1C[C@H]3N(C)CC2 | 19.3 µM |  | 65.9% | 27.3% | 11.1% | -2.6% | 39.7% |  |  |  |  |  |  |  |  |  |  |
| COc1cc2c3c(c1)-c1ccccc1CC3N(C)CC2 (configuration not stated) | 2 µM |  | 82.5% | 76% | 54.7% | 39.1% |  |  |  |  |  |  |  |  |  |  |  |
| CN1CCc2ccccc2C1 |  | 15.9% | 16.5% | 9.4% | 9.7% | 10.6% | 82% |  |  |  |  |  |  |  |  |  |  |
| COc1cc2c3c(cc4ccccc4c3c1OC)N(C)CC2 [DEHYDRONUCIFERINE] | 85 µM | 78.4% | 8% | 11.8% | 4.8% | 14.5% | 77% |  |  |  |  |  |  |  |  |  |  |
| CN1CCc2ccccc2C1Cc1ccccc1 (configuration not stated) | 5 µM | 75.4% | 51.8% | 59.7% | 40.5% | 24.5% | 77% |  |  |  |  |  |  |  |  |  |  |
| COc1cc2c(cc1OC)C(Cc1ccc(O)cc1)N(C)CC2 (racemic) | 25.6 µM | 80.3% | 50.4% | 34% | 18.2% | 7.5% | 82% |  |  |  |  |  |  |  |  |  |  |
| COc1cc2c3c(c1OC)-c1ccccc1C[C@H]3[N+](C)([O-])CC2 (some centres not stated) | 43 µM | 88.4% | 33.7% | -0.1% | -3.2% | -4.8% | 82% |  |  |  |  |  |  |  |  |  |  |
| COc1cc2c3c(c1OC)-c1ccccc1C[C@H]3N(C)CC2 [NUCIFERINE] | 15.8 µM | 89.3% | 72.3% | 32.1% | 16.5% | 11.5% | 46% | < 3% | 0.65 | 0.71 | 1.11 | 0.36 | 0.74 | 0.76 | 0.38 | 0.64 | 0.61 |
